Results published in ChEMBL document CHEMBL1221394, “Anti-AIDS agents 79. Design, synthesis, molecular modeling and structure-activity relationships of novel dicamphanoyl-2',2'-dimethyldihydropyranochromone (DCP) analogs as potent anti-HIV agents” (Bioorg Med Chem, 2010).
Values after ≈ are worked out from the molar mass of the structure shown.

Assays:
[1] = Therapeutic index, ratio of IC50 for human TZM-b1 cells to EC50 for HIV1 NL4-3; type: cell-based; settings: read-out: TI
Summary of the method: (§1)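 Cytotoxicity was measured with the CytoTox-Glo kit following the manufacturer's instructions. Antiviral EC50 came from the single-round TZM-bl luciferase assay: 200 TCID50 virus, eight 4-fold sample dilutions, 48 h, and 50% RLU reduction versus virus control after background subtraction.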

[2] = Cytotoxicity against human TZM-b1 cells; type: cell-based
Summary of the method: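 Cytotoxicity in TZM-bl cells read with the CytoTox-Glo luminescent assay, run according to the kit instructions.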

[3] = Therapeutic index, ratio of IC50 for human TZM-b1 cells to EC50 for HIV1 RTMDR1; type: cell-based; settings: read-out: TI; summary of the method: as §1
[4] = Solubility of the compound in water after 1 hr; type: physicochemical
Summary of the method: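 Excess solid compound was added to HPLC-grade water and sonicated in an ultrasonic bath at room temperature for 1 h. Undissolved solid was removed with a PTFE syringe filter. Dissolved concentration was quantified by HPLC on a C18 column (2.1 mm × 100 mm) at a flow rate of 200 μL/min.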

[5] = tested on: Human immunodeficiency virus 1; test: Antiviral activity against HIV1 RTMDR1 in human TZM-b1 cells after 48 hrs by luciferase reporter gene assay; type: functional, organism-based; settings: Human immunodeficiency virus 1, RTMDR1, TZM-b1, 48 h
Summary of the method: (§2)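 Single-round infection of TZM-bl cells with 200 TCID50 virus mixed with test sample at eight 4-fold serial dilutions. Incubated 48 h, then luciferase reagent was added and luminescence read. IC50 is the concentration giving 50% reduction in RLU versus virus-control wells, after subtracting background RLU.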

[6] = tested on: Human immunodeficiency virus 1; test: Antiviral activity against wild type HIV1 NL4-3 in human TZM-b1 cells after 48 hrs by luciferase reporter gene assay; type: functional, organism-based; settings: Human immunodeficiency virus 1, NL4-3, TZM-b1, 48 h; summary of the method: as §2
[7] = tested on: Human immunodeficiency virus 1; test: Antiviral activity against HIV1 3B infected in human H9 cells; type: functional, organism-based; settings: Human immunodeficiency virus 1, 3B
[8] = Therapeutic index, ratio of CC50 for human H9 cells to EC50 for HIV1 3B; type: cell-based; settings: read-out: TI

| SMILES | selectivity ratio [1] | IC50 [2] [nM] | selectivity ratio [3] | solubility ([4]; HPLC grade water, 1 h) [µg/mL] | EC50 [5] [nM] | EC50 [6] [nM] | EC50 [7] [nM] | selectivity ratio [8] | solubility at 1 h ([4]; water) [µg/mL] |
| --- | --- | --- | --- | --- | --- | --- | --- | --- | --- |
| CC1(C)Oc2ccc3c(=O)cc(CN4CCOCC4)oc3c2[C@@H](OC(=O)[C@@]23CC[C@@](C)(C(=O)O2)C3(C)C)[C@H]1OC(=O)[C@@]12CC[C@@](C)(C(=O)O1)C2(C)C | > 14 | > 28000 | > 6.3 |  |  |  |  |  |  |
| CCc1oc2c3c(ccc2c(=O)c1N)OC(C)(C)[C@H](OC(=O)[C@@]12CC[C@@](C)(C(=O)O1)C2(C)C)[C@@H]3OC(=O)[C@@]12CC[C@@](C)(C(=O)O1)C2(C)C | 190 | 23000 | 74 | 10.3 (≈ 15.5 µM) | 310 | 120 |  |  |  |
| CC1(C)Oc2ccc3c(=O)cc(CNCc4ccncc4)oc3c2[C@@H](OC(=O)[C@@]23CC[C@@](C)(C(=O)O2)C3(C)C)[C@H]1OC(=O)[C@@]12CC[C@@](C)(C(=O)O1)C2(C)C | > 1.3 | > 27000 | > 1.3 |  |  | 21000 |  |  |  |
| Cc1cc(=O)c2c(CBr)cc3c(c2o1)[C@@H](OC(=O)[C@@]12CC[C@@](C)(C(=O)O1)C2(C)C)[C@@H](OC(=O)[C@@]12CC[C@@](C)(C(=O)O1)C2(C)C)C(C)(C)O3 | 11 | 8900 | 7.4 |  | 1200 | 810 |  |  |  |
| CC1(C)Oc2ccc3c(=O)cc(CBr)oc3c2[C@@H](OC(=O)[C@@]23CC[C@@](C)(C(=O)O2)C3(C)C)[C@H]1OC(=O)[C@@]12CC[C@@](C)(C(=O)O1)C2(C)C | 3 | 1700 | 3 |  | 560 | 550 |  |  |  |
| CCc1cc(=O)c2c(C)cc3c(c2o1)[C@@H](OC(=O)[C@@]12CC[C@@](C)(C(=O)O1)C2(C)C)[C@@H](OC(=O)[C@@]12CC[C@@](C)(C(=O)O1)C2(C)C)C(C)(C)O3 | 110 | 11000 | 200 |  | 54 | 100 |  |  |  |
| CC1(C)Oc2ccc3ccc(=O)oc3c2[C@@H](OC(=O)C23CCC(C)(C(=O)O2)C3(C)C)[C@H]1OC(=O)C12CCC(C)(C(=O)O1)C2(C)C (stereo partly specified) |  |  |  |  |  |  | 49 | 328 |  |
| CC(Br)c1cc(=O)c2ccc3c(c2o1)[C@@H](OC(=O)[C@@]12CC[C@@](C)(C(=O)O1)C2(C)C)[C@@H](OC(=O)[C@@]12CC[C@@](C)(C(=O)O1)C2(C)C)C(C)(C)O3 (stereo partly specified) |  | 3500 |  |  |  |  |  |  |  |
| Cc1cc(=O)c2c(C)cc3c(c2o1)[C@@H](OC(=O)[C@@]12CC[C@@](C)(C(=O)O1)C2(C)C)[C@@H](OC(=O)[C@@]12CC[C@@](C)(C(=O)O1)C2(C)C)C(C)(C)O3 | 420 | 15000 | 310 |  | 49 | 36 |  |  | 5.2 (≈ 7.99 µM) |
| CC(Br)(Br)c1cc(=O)c2ccc3c(c2o1)[C@@H](OC(=O)[C@@]12CC[C@@](C)(C(=O)O1)C2(C)C)[C@@H](OC(=O)[C@@]12CC[C@@](C)(C(=O)O1)C2(C)C)C(C)(C)O3 | 1.8 | 1800 | 4 |  | 450 | 1000 |  |  |  |
| CNc1c(C)oc2c3c(ccc2c1=O)OC(C)(C)[C@H](OC(=O)[C@@]12CC[C@@](C)(C(=O)O1)C2(C)C)[C@@H]3OC(=O)[C@@]12CC[C@@](C)(C(=O)O1)C2(C)C | > 200 | > 60000 | > 130 |  | 450 | 300 |  |  |  |
| Cc1oc2c3c(ccc2c(=O)c1Br)OC(C)(C)[C@H](OC(=O)[C@@]12CC[C@@](C)(C(=O)O1)C2(C)C)[C@@H]3OC(=O)[C@@]12CC[C@@](C)(C(=O)O1)C2(C)C | 14 | 7700 | 14 |  | 570 | 550 |  |  |  |
| Cc1oc2c3c(c(Br)c(C)c2c(=O)c1Br)OC(C)(C)[C@H](OC(=O)[C@@]12CC[C@@](C)(C(=O)O1)C2(C)C)[C@@H]3OC(=O)[C@@]12CC[C@@](C)(C(=O)O1)C2(C)C | > 1.2 | > 12000 |  |  | > 12000 | 10000 |  |  |  |
| CNCc1cc(=O)c2ccc3c(c2o1)[C@@H](OC(=O)[C@@]12CC[C@@](C)(C(=O)O1)C2(C)C)[C@@H](OC(=O)[C@@]12CC[C@@](C)(C(=O)O1)C2(C)C)C(C)(C)O3 | > 100 | > 30000 | > 43 |  | 690 | 290 |  |  |  |
| CCc1oc2c3c(ccc2c(=O)c1Br)OC(C)(C)[C@H](OC(=O)[C@@]12CC[C@@](C)(C(=O)O1)C2(C)C)[C@@H]3OC(=O)[C@@]12CC[C@@](C)(C(=O)O1)C2(C)C | > 24 | > 27000 | > 28 |  | 990 | 1100 |  |  |  |
| CCc1cc(=O)c2c(CC)cc3c(c2o1)[C@@H](OC(=O)[C@@]12CC[C@@](C)(C(=O)O1)C2(C)C)[C@@H](OC(=O)[C@@]12CC[C@@](C)(C(=O)O1)C2(C)C)C(C)(C)O3 | > 120 | > 30000 |  |  | 340 | 250 |  |  |  |
| Cc1oc2c3c(ccc2c(=O)c1I)OC(C)(C)[C@H](OC(=O)[C@@]12CC[C@@](C)(C(=O)O1)C2(C)C)[C@@H]3OC(=O)[C@@]12CC[C@@](C)(C(=O)O1)C2(C)C | 18 | 13000 | 8 |  | 1600 | 730 |  |  |  |
| Cc1oc2c3c(ccc2c(=O)c1N)OC(C)(C)[C@H](OC(=O)[C@@]12CC[C@@](C)(C(=O)O1)C2(C)C)[C@@H]3OC(=O)[C@@]12CC[C@@](C)(C(=O)O1)C2(C)C | 130 | 32000 | 68 |  | 470 | 250 |  |  |  |
| Cc1cc(=O)c2ccc3c(c2o1)[C@@H](OC(=O)[C@@]12CC[C@@](C)(C(=O)O1)C2(C)C)[C@@H](OC(=O)[C@@]12CC[C@@](C)(C(=O)O1)C2(C)C)C(C)(C)O3 | 110 | 11000 | 58 |  | 190 | 100 |  |  |  |
| CC1(C)Oc2ccc3c(=O)cc(CC#N)oc3c2[C@@H](OC(=O)[C@@]23CC[C@@](C)(C(=O)O2)C3(C)C)[C@H]1OC(=O)[C@@]12CC[C@@](C)(C(=O)O1)C2(C)C | 9.4 | 17000 | 12 |  | 1400 | 1800 |  |  |  |
| Cc1c(C#N)oc2c3c(ccc2c1=O)OC(C)(C)[C@H](OC(=O)[C@@]12CC[C@@](C)(C(=O)O1)C2(C)C)[C@@H]3OC(=O)[C@@]12CC[C@@](C)(C(=O)O1)C2(C)C | 290 | 40000 | 21 |  | 1900 | 140 |  |  |  |
| CCc1oc2c3c(ccc2c(=O)c1NC)OC(C)(C)[C@H](OC(=O)[C@@]12CC[C@@](C)(C(=O)O1)C2(C)C)[C@@H]3OC(=O)[C@@]12CC[C@@](C)(C(=O)O1)C2(C)C | 73 | 32000 | 29 |  | 1100 | 440 |  |  |  |
| CN(C)CCCN1CCN(Cc2cc(=O)c3ccc4c(c3o2)[C@@H](OC(=O)[C@@]23CC[C@@](C)(C(=O)O2)C3(C)C)[C@@H](OC(=O)[C@@]23CC[C@@](C)(C(=O)O2)C3(C)C)C(C)(C)O4)CC1 |  | 17000 |  |  |  |  |  |  |  |
| CCc1oc2c3c(ccc2c(=O)c1C#N)OC(C)(C)[C@H](OC(=O)[C@@]12CC[C@@](C)(C(=O)O1)C2(C)C)[C@@H]3OC(=O)[C@@]12CC[C@@](C)(C(=O)O1)C2(C)C | > 54 | > 30000 | > 37 |  | 790 | 550 |  |  |  |
| Cc1oc2c3c(cc(C)c2c(=O)c1Br)OC(C)(C)[C@H](OC(=O)[C@@]12CC[C@@](C)(C(=O)O1)C2(C)C)[C@@H]3OC(=O)[C@@]12CC[C@@](C)(C(=O)O1)C2(C)C | > 24 | > 14000 | > 15 |  | 910 | 590 |  |  |  |
